Experimental data as given in ChEMBL document CHEMBL1126976, “Hybrids of antibiotics inhibiting protein synthesis. Synthesis and biological activity” (1993).
Converted amounts (≈) assume the structure as drawn.

What was measured:
Pseudomonas aeruginosa [1] = test: The compound was tested for minimum inhibitory concentration required for inhibition of microbial growth in Pseudomonas aeruginosa at the Upjohn culture 95; format: functional
In short: (§1)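 Agar dilution in brain heart infusion agar with serial 2-fold compound dilutions. Organisms grown overnight on BHIA at 35 °C aerobically and suspended in TSB to 0.5 McFarland. The suspension is diluted 1:20 and spotted as 1-μL drops (~10^4 CFU). Plates incubated 18 h at 35 °C. MIC is the lowest concentration preventing visible growth.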

Pseudomonas aeruginosa [2] = test: The compound was tested for minimum inhibitory concentration required for inhibition of microbial growth in Pseudomonas aeruginosa at the Upjohn culture 6676; format: functional; in short: as §1
Streptococcus pyogenes = test: The compound was tested for minimum inhibitory concentration required for inhibition of microbial growth in Streptococcus pyogenes at the Upjohn culture; format: functional; in short: as §1
Staphylococcus aureus [3] = test: The compound was tested for minimum inhibitory concentration required for inhibition of microbial growth in staphylococcus aureus at the Upjohn culture 76; format: functional; in short: as §1
Staphylococcus aureus [4] = test: The compound was tested for minimum inhibitory concentration required for inhibition of microbial growth in staphylococcus aureus at the Upjohn culture 6690; format: functional; in short: as §1
Staphylococcus aureus [5] = test: The compound was tested for minimum inhibitory concentration required for inhibition of microbial growth in staphylococcus aureus at the Upjohn culture 6685; format: functional; in short: as §1
[6] = The compound was tested for minimum inhibitory concentration required for inhibition of microbial growth in Salmonella schottmuelleri; format: functional; in short: as §1
Escherichia coli = test: The compound was tested for minimum inhibitory concentration required for inhibition of microbial growth in Escherichia coli at the Upjohn culture; format: functional; in short: as §1
Klebsiella pneumoniae = test: The compound was tested for minimum inhibitory concentration required for inhibition of microbial growth in Klebsiella pneumoniae at the Upjohn culture; format: functional; in short: as §1
Streptococcus pneumoniae = test: The compound was tested for minimum inhibitory concentration required for inhibition of microbial growth in Streptococcus pneumoniae at the Upjohn culture; format: functional; in short: as §1
Enterococcus faecalis = test: The compound was tested for minimum inhibitory concentration required for inhibition of microbial growth in Enterococcus faecalis at the Upjohn culture; format: functional; in short: as §1
Saccharomyces cerevisiae [7] = test: The compound was tested for inhibition of Polyphenylalanine synthesis in Saccharomyces cerevisiae ribosome system at concentration of 1*10e-4 M; values are per cent of control
Saccharomyces cerevisiae [8] = test: The compound was tested for inhibition of Polyphenylalanine synthesis in Saccharomyces cerevisiae ribosome system at concentration of 1*10e-3 M; values are per cent of control
Saccharomyces cerevisiae [9] = test: The compound was tested for inhibition of Polyphenylalanine synthesis in Saccharomyces cerevisiae ribosome system at concentration of 1*10e-5 M; values are per cent of control
Rattus norvegicus [10] = species on record: Rattus norvegicus; test: The compound was tested for inhibition of Puromycin reaction with hybrid antibiotics in a rat liver ribosome system concentrations of 2*10e-4 M; values are per cent of control
Rattus norvegicus [11] = species on record: Rattus norvegicus; test: The compound was tested for inhibition of Puromycin reaction with hybrid antibiotics in a rat liver ribosome system concentrations at 1*10e-3 M; values are per cent of control
Rattus norvegicus [12] = species on record: Rattus norvegicus; test: as above; remark: listed apart in the source
Rattus norvegicus [13] = species on record: Rattus norvegicus; test: The compound was tested for inhibition of Puromycin reaction with hybrid antibiotics in a rat liver ribosome system concentrations of 2*10e-4 M; values are per cent of control; remark: listed apart in the source

MIC (Pseudomonas aeruginosa [1]) [µg/mL]	MIC (Pseudomonas aeruginosa [2]) [µg/mL]	MIC (Streptococcus pyogenes) [µg/mL]	MIC (Staphylococcus aureus [3]) [µg/mL]	MIC (Staphylococcus aureus [4]) [µg/mL]	MIC (Staphylococcus aureus [5]) [µg/mL]	MIC [6] [µg/mL]	MIC (Escherichia coli) [µg/mL]	MIC (Klebsiella pneumoniae) [µg/mL]	MIC (Streptococcus pneumoniae) [µg/mL]	MIC (Enterococcus faecalis) [µg/mL]	SMILES	level, % of control (Saccharomyces cerevisiae [7]) [%]	level, % of control (Saccharomyces cerevisiae [8]) [%]	level, % of control (Saccharomyces cerevisiae [9]) [%]	level, % of control (Rattus norvegicus [10]) [%]	level, % of control (Rattus norvegicus [11]) [%]	level, % of control (Rattus norvegicus [12]) [%]	level, % of control (Rattus norvegicus [13]) [%]
> 400	> 400	0.2 (≈ 0.492 µM)	0.78 (≈ 1.92 µM)	0.78 (≈ 1.92 µM)	> 400	> 800	> 400	400 (≈ 984 µM)	0.78 (≈ 1.92 µM)	50 (≈ 123 µM)	CCC[C@@H]1C[C@@H](C(=O)N[C@@H]([C@H]2O[C@H](SC)[C@H](O)[C@@H](O)[C@H]2O)[C@@H](C)O)N(C)C1 [LINCOMYCIN]							
> 800		200 (≈ 547 µM)	800 (≈ 2190 µM)	> 800	800 (≈ 2190 µM)	> 800	> 800	800 (≈ 2190 µM)			CCCC1CC(C(=O)NC(CO)C(O)c2ccc([N+](=O)[O-])cc2)N(C)C1 (centres undefined)							
> 400	> 400	50 (≈ 128 µM)	> 400	> 400	> 400	> 400	> 400	> 400	> 400	> 400	Cc1nc(O)nc(O)c1/C=C/C(=O)NC(CO)C(O)c1ccc([N+](=O)[O-])cc1 (centres undefined)							
											CSC[S@@+]([O-])CC(CO)NC(=O)/C=C/c1c(C)[nH]c(=O)[nH]c1=O (some centres undefined)	30.3	15.5	44.1				
> 400	> 400	> 400	> 400	> 400	> 400	> 400	> 400	> 400	> 400	> 400	CSC1OC(C(NC(=O)/C=C/c2c(C)nc(O)nc2O)C(C)O)C(O)C(O)C1O (centres undefined)	97.7	93.4	101	90	91		
											Cc1nc(O)nc(O)c1/C=C/C(=O)N[C@H]1[C@@H](O)[C@H](n2cnc3c(N(C)C)ncnc32)O[C@@H]1CO	95.8	95.7	106			76	69
> 400	> 400	6.25 (≈ 17.2 µM)	50 (≈ 137 µM)	50 (≈ 137 µM)	> 400	> 400	> 400	> 400	25 (≈ 68.6 µM)	> 400	CSC1OC(C(NC(=O)C(Cl)Cl)C(C)O)C(O)C(O)C1O (centres undefined)	90.9	96.8	97.3				

SMILES	MIC (Pseudomonas aeruginosa [1]) [µg/mL]	MIC (Pseudomonas aeruginosa [2]) [µg/mL]	MIC (Streptococcus pyogenes) [µg/mL]	MIC (Staphylococcus aureus [3]) [µg/mL]	MIC (Staphylococcus aureus [4]) [µg/mL]	MIC (Staphylococcus aureus [5]) [µg/mL]	MIC [6] [µg/mL]	MIC (Escherichia coli) [µg/mL]	MIC (Klebsiella pneumoniae) [µg/mL]	MIC (Streptococcus pneumoniae) [µg/mL]	MIC (Enterococcus faecalis) [µg/mL]	level, % of control (Saccharomyces cerevisiae [7]) [%]	level, % of control (Saccharomyces cerevisiae [8]) [%]	level, % of control (Saccharomyces cerevisiae [9]) [%]	level, % of control (Rattus norvegicus [10]) [%]	level, % of control (Rattus norvegicus [11]) [%]	level, % of control (Rattus norvegicus [12]) [%]	level, % of control (Rattus norvegicus [13]) [%]
O=C(N[C@H](CO)[C@H](O)c1ccc([N+](=O)[O-])cc1)C(Cl)Cl [CHLORAMPHENICOL]	100 (≈ 309 µM)	200 (≈ 619 µM)	3.12 (≈ 9.66 µM)	6.25 (≈ 19.3 µM)	50 (≈ 155 µM)	6.25 (≈ 19.3 µM)	6.25 (≈ 19.3 µM)	3.12 (≈ 9.66 µM)	3.12 (≈ 9.66 µM)	3.12 (≈ 9.66 µM)	6.25 (≈ 19.3 µM)							
